Experimental data from ChEMBL document CHEMBL1126555, “6-Substituted benzimidazoles as new nonpeptide angiotensin II receptor antagonists: synthesis, biological activity, and structure-activity relationships” (J Med Chem, 1993).

Key:
[1] = target: T1, Type-1 angiotensin II receptor B (Rattus norvegicus, UniProt P29089); assay: Inhibition of specific binding of [125I]angiotensin-II to angiotensin 1 receptor in rat lung membrane preparation; type: cell membranes
T1 sequence (P29089 whole entry): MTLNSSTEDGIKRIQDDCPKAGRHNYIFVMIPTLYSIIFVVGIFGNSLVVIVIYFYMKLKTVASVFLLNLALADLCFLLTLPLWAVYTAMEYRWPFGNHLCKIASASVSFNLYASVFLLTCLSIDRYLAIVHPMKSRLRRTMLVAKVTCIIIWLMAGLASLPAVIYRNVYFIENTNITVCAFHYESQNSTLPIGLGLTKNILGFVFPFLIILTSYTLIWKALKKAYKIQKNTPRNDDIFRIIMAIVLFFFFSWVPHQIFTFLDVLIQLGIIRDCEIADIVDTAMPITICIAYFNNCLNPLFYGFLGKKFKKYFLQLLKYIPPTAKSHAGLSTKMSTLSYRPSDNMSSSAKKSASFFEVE
How it was run: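 Membranes from lungs of male Wistar rats (Chbb:THOM, 200–220 g), homogenized in Tris buffer pH 7.20 and spun at 1000g, then twice at 48 000g. DMSO ≤1%. Nonspecific binding defined with 1 μM AII. Filtration, gamma counting. IC50 from nonlinear fit; Ki by Cheng–Prusoff.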

[2] = system: Rattus norvegicus; assay: Tested for percent inhibition of AII pressor response 2 hr after i.v. administration of 0.3 mg/Kg in rats; type: functional; conditions: iv
[3] = system: Rattus norvegicus; assay: Maximum fall in mean arterial blood pressure (MABP) at 1 mg/kg po bid after 4 days of treatment in conscious chronically-instrumented renovascular hypertensive rats; type: functional
How it was run: (§1)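 Male Chbb:THOM rats (140–150 g) made renovascular hypertensive by a silver clip (internal diameter 0.20 mm) on the left renal artery under pentobarbitone-sodium (50 mg/kg ip). Chronic-use pressure transmitter implanted. Conscious animals dosed orally twice daily for 4 days. Mean arterial pressure and heart rate recorded continuously at 1-h intervals over 96 h, given as mean ± SE.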

[4] = system: Rattus norvegicus; assay: Fall in mean arterial blood pressure (MABP) at 1 mg/kg po bid for 4 days after first treatment in conscious chronically-instrumented renovascular hypertensive rats; type: functional; how it was run: as §1

Row | SMILES | IC50 [1] | also measured
1 | CCCCc1nc2cc(N)ccc2n1Cc1ccc(-c2ccccc2C(=O)O)cc1 | 820 nM | –
2 | CCCCc1nc2c(NC(=O)NC3CCCCC3)cccc2n1Cc1ccc(-c2ccccc2C(=O)O)cc1 | 29300 nM | –
3 | CCCCc1nc2ccccc2n1Cc1ccc(-c2ccccc2C(=O)O)cc1 | 400 nM | –
4 | CCCCc1nc(Cl)c(CO)n1Cc1ccc(-c2ccccc2C(=O)O)cc1 | 350 nM | –
5 | CCCCc1nc2cc(NC(C)=O)ccc2n1Cc1ccc(-c2ccccc2C(=O)O)cc1 | 460 nM | –
6 | CCCCc1nc2ccc(C)cc2n1Cc1ccc(-c2ccccc2C(=O)O)cc1 | 850 nM | –
7 | CCCCc1nc2c(C)cccc2n1Cc1ccc(-c2ccccc2C(=O)O)cc1 | 1200 nM | –
8 | CCCCc1nc2c(N)cccc2n1Cc1ccc(-c2ccccc2C(=O)O)cc1 | 1700 nM | –
9 | CCCCc1nc2ccc(NC(C)=O)cc2n1Cc1ccc(-c2ccccc2C(=O)O)cc1 | 180 nM | –
10 | CCCCc1nc2c(NC(C)=O)cccc2n1Cc1ccc(-c2ccccc2C(=O)O)cc1 | 5700 nM | –
11 | CCCCc1nc2cc(C)ccc2n1Cc1ccc(-c2ccccc2C(=O)O)cc1 | 1200 nM | –
12 | CCCCc1nc2cccc(NC(=O)NC3CCCCC3)c2n1Cc1ccc(-c2ccccc2C(=O)O)cc1 | 160 nM | –
13 | CCCc1nc2ccc(-c3nc4ccccc4o3)cc2n1Cc1ccc(-c2ccccc2-c2nn[nH]n2)cc1 | 240 nM | –
14 | CCCCc1nc2cccc(NC(C)=O)c2n1Cc1ccc(-c2ccccc2C(=O)O)cc1 | 1800 nM | –
15 | CCCCc1nc2ccc(N)cc2n1Cc1ccc(-c2ccccc2C(=O)O)cc1 | 540 nM | –
16 | CCCCCNc1ccc2nc(CCCC)n(Cc3ccc(-c4ccccc4C(=O)O)cc3)c2c1 | 390 nM | –
17 | CCCCc1nc2cc(NC(=O)NC3CCCCC3)ccc2n1Cc1ccc(-c2ccccc2C(=O)O)cc1 | 800 nM | –
18 | CCCCc1nc2cccc(C)c2n1Cc1ccc(-c2ccccc2C(=O)O)cc1 | 480 nM | –

The next lines start with results.

Row | IC50 [1] | SMILES | also measured
19 | 160 nM | CCCCc1nc2ccc(N3CCCCC3)cc2n1Cc1ccc(-c2ccccc2C(=O)O)cc1 | –
20 | 81 nM | CCCCc1nc2ccc(N3CCCCC3=O)cc2n1Cc1ccc(-c2ccccc2C(=O)O)cc1 | –
21 | 8 nM | CCCCc1nc2ccc(NC(=O)N(C)C)cc2n1Cc1ccc(-c2ccccc2-c2nn[nH]n2)cc1 | –
22 | 26 nM | CCCCc1nc2ccc(NC(=O)NC3CCCCC3)cc2n1Cc1ccc(-c2ccccc2C(=O)O)cc1 | –
23 | 11 nM | CCCc1nc2ccc(-c3ccccn3)cc2n1Cc1ccc(-c2ccccc2-c2nnn[nH]2)cc1 | –
24 | 158 nM | CCCc1nc2c(C)cc(CN(C)C)cc2n1Cc1ccc(-c2ccccc2C(=O)O)cc1 | –
25 | 13 nM | CCCc1nc2c(C)cc(-c3nc4ccccc4n3C)cc2n1Cc1ccc(-c2ccccc2-c2nnn[nH]2)cc1 | –
26 | 21 nM | CCCCc1nc2ccc(NC(=O)NC3CCCCC3)cc2n1Cc1ccc(-c2ccccc2-c2nn[nH]n2)cc1 | –
27 | 33 nM | CCCCc1nc2ccc(N(C)S(=O)(=O)CCC)cc2n1Cc1ccc(-c2ccccc2C(=O)O)cc1 | –
28 | 10 nM | CCCCc1nc2ccc(N(C)C(=O)NC3CCCCC3)cc2n1Cc1ccc(-c2ccccc2-c2nn[nH]n2)cc1 | –
29 | 5 nM | CCCc1nc2ccc(-c3nc4ccccc4n3C)cc2n1Cc1ccc(-c2ccccc2-c2nn[nH]n2)cc1 | –
30 | 24 nM | CCCCc1nc2ccc(NC(=O)N(C)C)cc2n1Cc1ccc(-c2ccccc2C(=O)O)cc1 | –
31 | 3 nM | CCCc1nc2ccc(-c3nc4ccccc4n3C)cc2n1Cc1ccc(-c2ccccc2C(=O)O)cc1 | –
32 | 5 nM | CCCc1nc2c(C)cc(-c3ccccn3)cc2n1Cc1ccc(-c2ccccc2-c2nnn[nH]2)cc1 | –
33 | 26 nM | CCCCc1nc2ccc(N(C)C(=O)NC3CCCCC3)cc2n1Cc1ccc(-c2ccccc2C(=O)O)cc1 | –
34 | 34 nM | CCCCc1nc2ccc(N3CCCCS3(=O)=O)cc2n1Cc1ccc(-c2ccccc2C(=O)O)cc1 | –
35 | 4 nM | CCCCc1nc2ccc(N3CCCCC3=O)cc2n1Cc1ccc(-c2ccccc2-c2nnn[nH]2)cc1 | inhibition in vivo at 0.3 mg/kg [2]: 60%
36 | 3 nM | CCCc1nc2c(C)cc(-c3cn4ccccc4n3)cc2n1Cc1ccc(-c2ccccc2-c2nnn[nH]2)cc1 | –
37 | 86 nM | CCCCC(=O)Nc1ccc2nc(CCCC)n(Cc3ccc(-c4ccccc4C(=O)O)cc3)c2c1 | –
38 | 3 nM | CCCCc1nc2ccc(N3CCCCS3(=O)=O)cc2n1Cc1ccc(-c2ccccc2-c2nnn[nH]2)cc1 | inhibition in vivo at 0.3 mg/kg [2]: 60%
39 | 3 nM | CCCc1nc2c(C)cc(-c3nc4ccccc4n3C)cc2n1Cc1ccc(-c2ccccc2C(=O)O)cc1 | MABP [3]: 68 mmHg; MABP [4]: 42 mmHg
